According to PubChem BioAssay:
Calls of active or inactive are those of the source.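 How the source made its calls, unless noted: active means viability at or under a set limit in both replicates, limit being median viability minus 3 SD (cut at about 48% in these data, passing the limit was not always enough); inconclusive means at or under the limit in just one replicate; inactive means at or above the limit in both replicates.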

Key:
[1] = SK-BR-3 cell growth inhibitors, pilot screen, 24 h, human (AID 572;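 active means viability at or below 10% of carrier control in both of two separate runs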;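 further: compound exposure lasted between 18 and 24 h rather than exactly 24 h; 100% = carrier-treated control wells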); settings: SK-BR-3 viability, CellTiter-Glo luminescence, at 10 µM, stronger effect = lower value
[2] = HUVEC growth inhibition – cell-based, human, primary screen (AID 575;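 active means viability at or below 30% in both replicate assays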;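 further: 100% = median of untreated cell wells with 0.1% DMSO on each plate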); settings: HUVEC proliferation, CellTiter-Glo luminescence, 72 h; at 10 µM; stronger effect = lower value
In short: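 Test system – primary HUVEC, no more than 12 passages · Dosing – one dose, 10 µM final, 0.1% DMSO · Times – 72 h treatment at 37 °C · Measured by – ATP-based CellTiter-Glo luminescent read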

[3] = growth inhibitors of H69AR lung tumor, primary screen, human, duplicate replicates (AID 580); settings: H69AR lung tumor cells viability, ATP luminescence, 72 h; at 10 µM; stronger effect = lower value;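 further: 100% = mean luminescence of untreated wells and 0% = no signal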
[4] = reversal of MRP1-mediated doxorubicin resistance, pilot screen, H69AR cells, doxorubicin co-treatment (AID 601;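 active means viability loss from added drug above about 55%, and viability with drug at most 40%, in both replicates, limit read from the data, passing the limit was not always enough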); settings: CellTiter-Glo, 72 h, at 10 µM; for differential viability (reversal): stronger effect = higher value
[5] = 384-well plate pilot, post-Golgi transport modulator project, inhibition of yeast transport mutant growth (AID 636; in the data active means inhibition above about 31%); settings: absorbance 615 nm, about 18 h, stronger effect = higher value
[6] = growth suppression of yeast trafficking mutant, preliminary HTS, modulators of trafficking downstream of Golgi apparatus project, 1536-format plate, OD 615 nm (AID 637; in the data active means inhibition above about 30%); settings: yeast transport mutant growth, absorbance 615 nm, 18 h; stronger effect = higher value
[7] = H69AR cells + 2 uM doxorubicin, measured here: viability with 2 uM doxorubicin, stronger effect = lower value
[8] = H69AR cells, compound alone cytotoxicity

Compound: CN/C(=C/[N+](=O)[O-])NCCSCc1ccc(CN(C)C)o1
- viability [1]: 116% (inactive)
- viability [2]: 87.7% (inactive)
- viability [3]: 94.2% (inactive)
- differential viability (reversal) ([4]; H69AR cells + 2 uM doxorubicin): -0.85% (inactive)
- viability [4, 7]: 95%
- viability [4, 8]: 94.2%
- inhibition [5]: -2.47% (inactive)
- inhibition [6]: 4% (inactive)

Compound: CN1C(=O)c2c(sc3c2CCCC3)NC1c1ccccc1O (stereo not given)
- viability [1]: 72% (inactive)
- viability [2]: 68.7% (inactive)
- viability [3]: 93.2% (inactive)
- differential viability (reversal) ([4]; H69AR cells + 2 uM doxorubicin): -2.01% (inactive)
- viability [4, 7]: 95.2%
- viability [4, 8]: 93.2%
- inhibition [5]: -3.97% (inactive)
- inhibition [6]: -0.81% (inactive)

Compound: COc1ccc(OC)c(NC(=O)C2C3CC4OC(=O)C2C4C3)c1 (stereo not given)
- viability [1]: 103% (inactive)
- viability [2]: 102% (inactive)
- viability [3]: 98.3% (inactive)
- differential viability (reversal) ([4]; H69AR cells + 2 uM doxorubicin): 8.29% (inactive)
- viability [4, 7]: 90%
- viability [4, 8]: 98.3%
- inhibition [5]: -6.89% (inactive)
- inhibition [6]: -4% (inactive)

Compound: Cc1ccc(NC(=O)COC(=O)c2ccn(C)n2)cc1
- viability [1]: 76% (inactive)
- viability [2]: 90.8% (inactive)
- viability [3]: 87.2% (inactive)
- differential viability (reversal) ([4]; H69AR cells + 2 uM doxorubicin): 7.78% (inactive)
- viability [4, 7]: 79.4%
- viability [4, 8]: 87.2%
- inhibition [5]: -2.74% (inactive)
- inhibition [6]: -1.09% (inactive)

Compound: N#CCOc1nc(N2CCOCC2)nc(N2CCOCC2)n1
- viability [1]: 99% (inactive)
- viability [2]: 96.6% (inactive)
- viability [3]: 90.8% (inactive)
- differential viability (reversal) ([4]; H69AR cells + 2 uM doxorubicin): -0.985% (inactive)
- viability [4, 7]: 91.8%
- viability [4, 8]: 90.8%
- inhibition [5]: -7.3% (inactive)
- inhibition [6]: -2.73% (inactive)

Compound: COc1cccc(NC(=O)CC2SC(=Nc3ccccc3)NC2=O)c1 (stereo not given)
- viability [1]: 70% (inactive)
- viability [2]: 106% (inactive)
- viability [3]: 92% (inactive)
- differential viability (reversal) ([4]; H69AR cells + 2 uM doxorubicin): -6.89% (inactive)
- viability [4, 7]: 98.9%
- viability [4, 8]: 92%
- inhibition [5]: -6.35% (inactive)
- inhibition [6]: -1.27% (inactive)

Compound: CCOC(=O)C1=C(C)NC(C)=C(C(=O)OC)C1c1cccc(Cl)c1Cl (stereo not given)
- viability [1]: 86% (inactive)
- viability [2]: 11.2% (active)
- viability [3]: 72% (inactive)
- differential viability (reversal) ([4]; H69AR cells + 2 uM doxorubicin): 4.92% (inactive)
- viability [4, 7]: 67.1%
- viability [4, 8]: 72%
- inhibition [5]: 11.3% (inactive)
- inhibition [6]: 13.2% (inactive)

Compound: N#Cc1c(N2CCOCC2)nc(N2CCCCC2)c2c1CCN(C1CCCCC1)C2
- viability [1]: 92% (inactive)
- viability [2]: 101% (inactive)
- viability [3]: 89.2% (inactive)
- differential viability (reversal) ([4]; H69AR cells + 2 uM doxorubicin): 17.5% (inactive)
- viability [4, 7]: 71.6%
- viability [4, 8]: 89.2%
- inhibition [5]: -1.22% (inactive)
- inhibition [6]: -1.82% (inactive)

Compound: O=C(CN1CCN(c2nc(-c3ccc(Cl)cc3)cs2)CC1)NCc1ccco1
- viability [1]: 67% (inactive)
- viability [2]: 95.6% (inactive)
- viability [3]: 97.9% (inactive)
- differential viability (reversal) ([4]; H69AR cells + 2 uM doxorubicin): 3.06% (inactive)
- viability [4, 7]: 94.8%
- viability [4, 8]: 97.9%
- inhibition [5]: -5.07% (inactive)
- inhibition [6]: -2.18% (inactive)

Compound: COCCCN(Cc1ccccn1)S(=O)(=O)Cc1ccccc1
- viability [1]: 130% (inactive)
- viability [2]: 83.5% (inactive)
- viability [3]: 105% (inactive)
- differential viability (reversal) ([4]; H69AR cells + 2 uM doxorubicin): 17.9% (inactive)
- viability [4, 7]: 86.7%
- viability [4, 8]: 105%
- inhibition [5]: -4.11% (inactive)
- inhibition [6]: -9.68% (inactive)

Compound: CCn1c(=O)c2cc(S(=O)(=O)NCc3ccccc3)ccc2n(CC)c1=O
- viability [1]: 93% (inactive)
- viability [2]: 62.8% (inactive)
- viability [3]: 19.4% (active)
- differential viability (reversal) ([4]; H69AR cells + 2 uM doxorubicin): -77.1% (inactive)
- viability [4, 7]: 96.5%
- viability [4, 8]: 19.4%
- inhibition [5]: -1.3% (inactive)
- inhibition [6]: 18.7% (inactive)

Compound: Cc1ccc(OCC(O)Cn2c(NCCc3ccccc3)nc3c2c(=O)[nH]c(=O)n3C)cc1 (stereo not given)
- viability [1]: 60% (inactive)
- viability [2]: 88.8% (inactive)
- viability [3]: 93.9% (inactive)
- differential viability (reversal) ([4]; H69AR cells + 2 uM doxorubicin): -5.09% (inactive)
- viability [4, 7]: 99%
- viability [4, 8]: 93.9%
- inhibition [5]: -3.97% (inactive)
- inhibition [6]: -1.27% (inactive)

Compound: CC(C)NC(=O)c1ccccc1NC(=O)CCS(=O)(=O)Cc1ccccc1
- viability [1]: 116% (inactive)
- viability [2]: 107% (inactive)
- viability [3]: 87.7% (inactive)
- differential viability (reversal) ([4]; H69AR cells + 2 uM doxorubicin): -1.34% (inactive)
- viability [4, 7]: 89.1%
- viability [4, 8]: 87.7%
- inhibition [5]: -1.64% (inactive)
- inhibition [6]: 9.82% (inactive)

Compound: CC(=O)N1CN(C2CCCC2)Cc2c1sc1c2CCCC1
- viability [1]: 95% (inactive)
- viability [2]: 103% (inactive)
- viability [3]: 101% (inactive)
- differential viability (reversal) ([4]; H69AR cells + 2 uM doxorubicin): -16% (inactive)
- viability [4, 7]: 117%
- viability [4, 8]: 101%
- inhibition [5]: -8.22% (inactive)
- inhibition [6]: 0.36% (inactive)

Compound: CCCc1nc(NCc2ccncc2)c2nnn(Cc3ccccc3F)c2n1
- viability [1]: 99% (inactive)
- viability [2]: 107% (inactive)
- viability [3]: 54.5% (inactive)
- differential viability (reversal) ([4]; H69AR cells + 2 uM doxorubicin): 8.61% (inactive)
- viability [4, 7]: 45.9%
- viability [4, 8]: 54.5%
- inhibition [5]: -1.37% (inactive)
- inhibition [6]: -3.39% (inactive)

Compound: O=C(O)CSC1CC(=O)N(c2ccc(Cl)c(Cl)c2)C1=O (stereo not given)
- viability [1]: 104% (inactive)
- viability [2]: 109% (inactive)
- viability [3]: 98.8% (inactive)
- differential viability (reversal) ([4]; H69AR cells + 2 uM doxorubicin): 7.75% (inactive)
- viability [4, 7]: 91.1%
- viability [4, 8]: 98.8%
- inhibition [5]: -8.38% (inactive)
- inhibition [6]: 0.36% (inactive)

Compound: CCc1ccccc1N1C(=O)C2CC(C)=C(C)CC2C1=O (stereo not given)
- viability [1]: 89% (inactive)
- viability [2]: 104% (inactive)
- viability [3]: 103% (inactive)
- differential viability (reversal) ([4]; H69AR cells + 2 uM doxorubicin): 18% (inactive)
- viability [4, 7]: 84.7%
- viability [4, 8]: 103%
- inhibition [5]: -5.73% (inactive)
- inhibition [6]: 0% (inactive)

Compound: Cc1cc(C(=O)Nc2ccc(S(=O)(=O)Nc3onc(C)c3C)cc2)cs1
- viability [1]: 101% (inactive)
- viability [2]: 101% (inactive)
- viability [3]: 99.4% (inactive)
- differential viability (reversal) ([4]; H69AR cells + 2 uM doxorubicin): 2.97% (inactive)
- viability [4, 7]: 96.4%
- viability [4, 8]: 99.4%
- inhibition [5]: -3.38% (inactive)
- inhibition [6]: 0% (inactive)

Compound: CC(C)OC(=O)CSc1nnc(-c2cccnc2)n1Cc1ccccc1
- viability [1]: 86% (inactive)
- viability [2]: 105% (inactive)
- viability [3]: 89.9% (inactive)
- differential viability (reversal) ([4]; H69AR cells + 2 uM doxorubicin): 9.68% (inactive)
- viability [4, 7]: 80.2%
- viability [4, 8]: 89.9%
- inhibition [5]: -5.81% (inactive)
- inhibition [6]: 0.18% (inactive)

Compound: O=C(NC1CCCCCCC1)C1CCN(c2nc3ccccc3o2)CC1
- viability [1]: 106% (inactive)
- viability [2]: 85.7% (inactive)
- viability [3]: 92.2% (inactive)
- differential viability (reversal) ([4]; H69AR cells + 2 uM doxorubicin): -2.57% (inactive)
- viability [4, 7]: 94.7%
- viability [4, 8]: 92.2%
- inhibition [5]: 7.2% (inactive)
- inhibition [6]: 1.09% (inactive)

Compound: CSc1nnc(-c2ccccc2)n1C
- viability [1]: 121% (inactive)
- viability [2]: 102% (inactive)
- viability [3]: 102% (inactive)
- differential viability (reversal) ([4]; H69AR cells + 2 uM doxorubicin): 6.17% (inactive)
- viability [4, 7]: 95.5%
- viability [4, 8]: 102%
- inhibition [5]: -8.36% (inactive)
- inhibition [6]: -0.55% (inactive)

Compound: CCOC(=O)c1cnc(C(C)(C)C)[nH]c1=O
- viability [1]: 106% (inactive)
- viability [2]: 102% (inactive)
- viability [3]: 95.8% (inactive)
- differential viability (reversal) ([4]; H69AR cells + 2 uM doxorubicin): 7.84% (inactive)
- viability [4, 7]: 88%
- viability [4, 8]: 95.8%
- inhibition [5]: -6.22% (inactive)
- inhibition [6]: -0.91% (inactive)

Compound: Cc1cc(C(F)(F)F)nc(NCc2cccnc2)n1
- viability [1]: 97% (inactive)
- viability [2]: 96.4% (inactive)
- viability [3]: 92.5% (inactive)
- differential viability (reversal) ([4]; H69AR cells + 2 uM doxorubicin): 9.55% (inactive)
- viability [4, 7]: 82.9%
- viability [4, 8]: 92.5%
- inhibition [5]: -1.04% (inactive)
- inhibition [6]: -1.97% (inactive)

Compound: Cc1cc(S(=O)(=O)N(Cc2ccccc2)Cc2ccc(N(C)C)cc2)ccc1-n1cnnn1
- viability [1]: 81% (inactive)
- viability [2]: 84.3% (inactive)
- viability [3]: 84% (inactive)
- differential viability (reversal) ([4]; H69AR cells + 2 uM doxorubicin): -3.54% (inactive)
- viability [4, 7]: 87.6%
- viability [4, 8]: 84%
- inhibition [5]: -8.24% (inactive)
- inhibition [6]: -2.36% (inactive)

Compound: COc1cccc(N2CCN(Cc3nc(N)nc(Nc4ccccc4)n3)CC2)c1
- viability [1]: 119% (inactive)
- viability [2]: 89.1% (inactive)
- viability [3]: 75.5% (inactive)
- differential viability (reversal) ([4]; H69AR cells + 2 uM doxorubicin): -14.5% (inactive)
- viability [4, 7]: 90%
- viability [4, 8]: 75.5%
- inhibition [5]: -3.77% (inactive)
- inhibition [6]: 0.16% (inactive)
